Assay results as given in ChEMBL document CHEMBL2029233, “Des-acyl ghrelin fragments and analogues promote survival of pancreatic β-cells and human pancreatic islets and prevent diabetes in streptozotocin-treated rats” (2012).
Activity calls are given as the source filed them. The rule behind the calls is not given here.

What was measured:
[1] = system: HIT-T15; assay: Antiapoptotic activity in hamster HIT-T15 cells assessed as reduction in IFN-gamma/TNFalpha/IL1beta-induced apoptosis at 1 nM after 24 hrs by Hoechst staining relative to control; format: functional, cell-based; details: Mesocricetus auratus
Summary of the method: (§1)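 HIT-T15 cells serum-starved 24 h, then 24 h in serum-free medium with IFN-γ 100 ng/mL, TNF-α 200 ng/mL, IL-1β 10 ng/mL plus peptide. Cells pooled with floating cells, formaldehyde-fixed, ethanol-stored, stained with 10 μg/mL Hoechst 33258. Condensed/fragmented nuclei counted, 500 nuclei in duplicate, n = 3. Reported as percent apoptotic cells.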

[2] = system: HIT-T15; assay: Antiapoptotic activity in hamster HIT-T15 cells assessed as reduction in IFN-gamma/TNFalpha/IL1beta-induced apoptosis at 10 nM after 24 hrs by Hoechst staining relative to control; format: functional, cell-based; details: Mesocricetus auratus; summary of the method: as §1
[3] = system: HIT-T15; assay: Antiapoptotic activity in hamster HIT-T15 cells assessed as reduction in IFN-gamma/TNFalpha/IL1beta-induced apoptosis at 100 nM after 24 hrs by Hoechst staining relative to control; format: functional, cell-based; details: Mesocricetus auratus; summary of the method: as §1
[4] = system: Pancreatic islet; assay: Cytoprotective activity in human pancreatic islet cells assessed as inhibition of serum starvation-induced cell death at 10 to 100 nM after 72 hrs by MTT assay relative to control; format: functional
Summary of the method: (§2)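 Human donor islets (>70% purity, 25/well) held 72 h in serum-free medium with peptide, alone or with IFN-γ/TNF-α/IL-1β at 5 ng/mL each. Viability by MTT (1 mg/mL ~1 h, DMSO, 570 nm). Mean ± SE of ≥3 experiments in quadruplicate.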

[5] = system: Pancreatic islet; assay: Cytoprotective activity in human pancreatic islet cells assessed as inhibition of IFN-gamma/TNFalpha/IL1beta-induced cell death at 10 to 100 nM after 72 hrs by MTT assay relative to control; format: functional; summary of the method: as §2
[6] = system: HIT-T15; assay: Cytoprotective activity in hamster HIT-T15 cells assessed as inhibition of serum starvation-induced cell death after 24 hrs by MTT assay relative to control; format: functional, cell-based; details: Mesocricetus auratus
Summary of the method: (§3)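 Viability by MTT in HIT-T15 cells seeded at 5×10^3/well, serum-starved 24 h, then 24 h more in serum-free medium with peptide (1–100 nM). MTT 1 mg/mL ~1 h, DMSO solubilization, absorbance 570 nm. Expressed as percent of serum-free control. Mean ± SE, ≥3 experiments in quadruplicate.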

[7] = system: HIT-T15; assay: Cytoprotective activity in hamster HIT-T15 cells assessed as inhibition of IFN-gamma/TNFalpha/IL1beta-induced cell death after 24 hrs by MTT assay relative to control; format: functional, cell-based; details: Mesocricetus auratus
Summary of the method: (§4)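 HIT-T15 cells (5×10^3/well) serum-starved 24 h, then 24 h serum-free with IFN-γ 100 ng/mL, TNF-α 200 ng/mL, IL-1β 10 ng/mL plus peptide (1–100 nM). MTT 1 mg/mL ~1 h, formazan dissolved in DMSO, A570. Reported as percent of cytokine control. Mean ± SE of ≥3 experiments in quadruplicate.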

[8] = system: Rattus norvegicus; assay: Antidiabetic activity in neonatal Sprague-Dawley rat assessed as inhibition of STZ-induced mortality at 30 nmol/kg, sc administered on day 2 post STZ-challenge measured on day 9 (reference value: 52%); format: functional; design: scale not given: the % may be the effect or the level left
[9] = system: Rattus norvegicus; assay: Antidiabetic activity in neonatal Sprague-Dawley rat assessed as inhibition of STZ-induced mortality at 100 nmol/kg, sc administered on day 2 post STZ-challenge measured on day 9 (reference value: 52%); format: functional; design: scale not given: the % may be the effect or the level left
[10] = system: Rattus norvegicus; assay: Antidiabetic activity in neonatal Sprague-Dawley rat assessed as decrease in STZ-induced plasma glucose level at 30 nmol/kg, sc administered from day 2 to day 9 post STZ-challenge measured after 70 days by colorimetry relative to control; format: functional, organism-based
Summary of the method: (§5)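 Neonatal rats given STZ 100 mg/kg ip in citrate buffer (pH 4.5) on day 1 of birth, then peptide 30 or 100 nmol/kg sc twice daily, days 2–8. Controls received citrate buffer. Killed at day 70. Glucose measured colorimetrically in nonfasted plasma. Plasma and pancreatic (80 mg) insulin measured by RIA. n = 11–21 per group.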

[11] = system: Rattus norvegicus; assay: Antidiabetic activity in neonatal Sprague-Dawley rat assessed as decrease in STZ-induced plasma glucose level at 100 nmol/kg, sc administered from day 2 to day 9 post STZ-challenge measured after 70 days by colorimetry by relative to control; format: functional, organism-based; summary of the method: as §5
[12] = system: Rattus norvegicus; assay: Antidiabetic activity in neonatal Sprague-Dawley rat assessed as inhibition of STZ-induced decrease in plasma insulin level at 30 nmol/kg, sc administered from day 2 to day 9 post STZ-challenge measured after 70 days by RIA relative to control; format: functional, organism-based; summary of the method: as §5
[13] = system: Rattus norvegicus; assay: Antidiabetic activity in neonatal Sprague-Dawley rat assessed as inhibition of STZ-induced decrease in plasma insulin level at 100 nmol/kg, […] post STZ-challenge measured after 70 days by RIA by relative to control; format: functional, organism-based
[14] = system: Rattus norvegicus; assay: Antidiabetic activity in neonatal Sprague-Dawley rat assessed as inhibition of STZ-induced decrease in pancreatic insulin level at 30 nmol/kg, […] measured after 70 days by RIA relative to control; format: functional, organism-based
[15] = system: Rattus norvegicus; assay: Antidiabetic activity in neonatal Sprague-Dawley rat assessed as inhibition of STZ-induced decrease in pancreatic insulin level at 100 nmol/kg, sc administered from day 2 to day 9 post STZ-challenge measured after 70 days by RIA by relative to control; format: functional, organism-based; summary of the method: as §5
[16] = system: EPC; assay: Cytoprotective activity in human EPC assessed as decrease in H2O2-induced ROS production after 2 hrs by DCF-DA flow cytometry assay; format: functional
Summary of the method: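 Human EPCs from peripheral blood mononuclear cells, cultured 21 days on collagen I in EGM-2. ROS measured by flow cytometry using DCF-DA (0.5 μM final) after 2 h of treatment. H₂O₂ 150 μM as positive control.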

[17] = molecular target: Ras-related C3 botulinum toxin substrate 1 (Homo sapiens) (UniProt P63000); assay: Inhibition of Rac1 activation
[18] = system: EPC; assay: Cytoprotective activity in human EPC assessed as decrease in H2O2-induced senescence associated beta-galactosidase positive cells at 10 uM after 24 hrs; format: functional
Summary of the method: (§6)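 EPCs given test peptides (1 μM or 10 μM) with or without H₂O₂ for 24 h. Cells then fixed in 2% paraformaldehyde for 3 min and stained 24 h at 37 °C with X-gal solution. SA-β-gal-positive cells counted out of 100 at 20× by three investigators.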

[19] = system: HIT-T15; assay: Cytoprotective activity in hamster HIT-T15 cells assessed as inhibition of serum starvation-induced cell death at 1 to 100 nM after 24 hrs by MTT assay relative to control; format: functional, cell-based; details: Mesocricetus auratus; summary of the method: as §3
[20] = system: HIT-T15; assay: Cytoprotective activity in hamster HIT-T15 cells assessed as inhibition of IFN-gamma/TNFalpha/IL1beta-induced cell death at 1 to 100 nM after 24 hrs by MTT assay relative to control; format: functional, cell-based; details: Mesocricetus auratus; summary of the method: as §4
[21] = system: Pancreatic islet; assay: Cytoprotective activity in human pancreatic islet cells assessed as inhibition of IFN-gamma/TNFalpha/IL1beta-induced cell death at 100 nM after 24 hrs by MTT assay relative to control; format: functional
Summary of the method: (§7)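 Human donor islets (purity >70%, 25/well) serum-starved 24 h, then 24 h serum-free with peptide (1–100 nM), alone or with IFN-γ 100 ng/mL, TNF-α 200 ng/mL, IL-1β 10 ng/mL. MTT 1 mg/mL ~1 h, DMSO, A570. Percent of serum-free or cytokine control. ≥3 experiments in quadruplicate.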

[22] = system: EPC; assay: Cytoprotective activity in human EPC assessed as decrease in H2O2-induced senescence associated beta-galactosidase positive cells at 1 uM after 24 hrs; format: functional; summary of the method: as §6
[23] = system: Pancreatic islet; assay: Cytoprotective activity in human pancreatic islet cells assessed as inhibition of serum starvation-induced cell death at 1 nM after 24 hrs by MTT assay relative to control; format: functional; summary of the method: as §7
[24] = system: Pancreatic islet; assay: Cytoprotective activity in human pancreatic islet cells assessed as inhibition of serum starvation-induced cell death at 10 nM after 24 hrs by MTT assay relative to control; format: functional; summary of the method: as §7
[25] = system: Pancreatic islet; assay: Cytoprotective activity in human pancreatic islet cells assessed as inhibition of serum starvation-induced cell death at 100 nM after 24 hrs by MTT assay relative to control; format: functional; summary of the method: as §7
[26] = system: Pancreatic islet; assay: Cytoprotective activity in human pancreatic islet cells assessed as inhibition of IFN-gamma/TNFalpha/IL1beta-induced cell death at 1 nM after 24 hrs by MTT assay relative to control; format: functional; summary of the method: as §7
[27] = system: Pancreatic islet; assay: Cytoprotective activity in human pancreatic islet cells assessed as inhibition of IFN-gamma/TNFalpha/IL1beta-induced cell death at 10 nM after 24 hrs by MTT assay relative to control; format: functional; summary of the method: as §7

SMILES	Activity [1]	Activity [2]	Activity [3]	Activity [4]	Activity [5]	Activity [6]	Activity [7]	Activity [8] [%]	Activity [10]	Activity [12]	Activity [14]	Activity [16]	Activity [19]	Activity [20]	also measured
CC(C)[C@H](NC(=O)[C@H](CCCNC(=N)N)NC(=O)[C@H](CCC(N)=O)NC(=O)[C@H](Cc1cnc[nH]1)NC(=O)[C@H](CCC(=O)O)NC(=O)[C@@H]1CCCN1C(=O)[C@@H](N)CO)C(=O)N[C@@H](CCC(N)=O)C(N)=O	Active	Active	Active	Active	Active	Dose-dependent effect	Dose-dependent effect	71	Active	Active	Active	Active	Active	Active	Activity [9]: 89%; Activity [11]: Active; Activity [13]: Active; Activity [15]: Active; inhibition [17]: Active; Activity [18]: Active
CC(C)C[C@H](NC(=O)[C@H](CCCCN)NC(=O)[C@H](C)NC(=O)[C@@H]1CCCN1C(=O)[C@@H]1CCCN1C(=O)[C@H](CCCCN)NC(=O)[C@H](CCCCN)NC(=O)[C@H](CO)NC(=O)[C@H](CCC(=O)O)NC(=O)[C@H](CCCCN)NC(=O)[C@H](CCCNC(=N)N)NC(=O)[C@H](CCC(N)=O)NC(=O)[C@H](CCC(N)=O)NC(=O)[C@@H](NC(=O)[C@H](CCCNC(=N)N)NC(=O)[C@H](CCC(N)=O)NC(=O)[C@H](Cc1cnc[nH]1)NC(=O)[C@H](CCC(=O)O)NC(=O)[C@@H]1CCCN1C(=O)[C@H](CO)NC(=O)[C@H](CC(C)C)NC(=O)[C@H](Cc1ccccc1)NC(=O)[C@H](CO)NC(=O)[C@H](CO)NC(=O)CN)C(C)C)C(=O)N[C@@H](CCC(N)=O)C(=O)N1CCC[C@H]1C(=O)N[C@@H](CCCNC(=N)N)C(=O)O	Active	Active	Active	Active	Active	Dose-dependent effect	Dose-dependent effect	72	Active	Active	Active	Active	Active	Active	Activity [21]: Active; Activity [22]: Active; Activity [23]: inactive; Activity [24]: Active; Activity [25]: Active; Activity [26]: Active; Activity [27]: Active
